Published values gathered from unrelated publications.
Lines come from different studies, so protocols differ.
LATS2: Serine/threonine-protein kinase LATS2 (LATS2, Homo sapiens, UniProt Q9NRM7)
AKR1B1: Aldo-keto reductase family 1 member B1 (AKR1B1, Homo sapiens, UniProt P15121)

SMILES	target	observed	action	method	IC50
O=C(Nc1c[nH]nc1-c1nc2cc(CN3CCOCC3)ccc2[nH]1)NC1CC1	LATS2	enzyme activity	inhibitor	radiometric	114 nM
Cc1cc2c(cc1C)N[C@H](c1ccccc1)[C@@H](O)C(=O)N2	Tyrosine-protein kinase JAK2 (JAK2, Homo sapiens, UniProt O60674)	enzyme activity	inhibitor	ELISA	343 nM
OC1(c2ccc(-c3ccnc4[nH]cc(F)c34)cc2)CCNC1 (stereo not drawn)	LATS2	enzyme activity	inhibitor	radiometric	8.4 nM
Clc1ccc(Nc2ccncc2)cc1Cl	Endonuclease 8-like 1 (NEIL1, Homo sapiens, UniProt Q96FI4)	enzyme activity	inhibitor	–	> 99000 nM
COc1cc(/C=N/NC(=S)NN=Cc2cccs2)ccc1Oc1ccnc2cc(Cl)ccc12	AKR1B1	enzyme activity	inhibitor	absorbance	19700 nM
CC(C)C[C@H](NP(=O)(O)O[C@@H]1O[C@@H](C)[C@H](O)[C@@H](O)[C@H]1O)C(=O)N[C@@H](Cc1c[nH]c2ccccc12)C(=O)O	Neprilysin (MME, Homo sapiens, UniProt P08473)	enzyme activity	inhibitor	–	575 nM
Cc1cn([C@H]2C[C@H](OP(=O)(O)OC[C@H]3O[C@@H](n4cc(C)c(=O)[nH]c4=O)C[C@@H]3O)[C@@H](COP(=O)(O)OP(=O)(O)O)O2)c(=O)[nH]c1=O	dgt (Salmonella enterica, UniProt A0A5H6DAK1)	enzyme activity	inhibitor	–	19700 nM
COc1cc(/C=N/NC(=S)N/N=C/c2ccc(C=O)cc2)ccc1Oc1ccnc2cc(Cl)ccc12	AKR1B1	enzyme activity	inhibitor	absorbance	12900 nM
C[C@@H]1CNC[C@H](C)[C@@]1(O)c1ccc(-c2ccnc3[nH]cc(F)c23)cc1	LATS2	enzyme activity	inhibitor	radiometric	8.7 nM
COc1cc(CN(CCN)C(=O)c2cccs2)ccc1OCc1ccccc1	Transient receptor potential cation channel subfamily M member 8 (TRPM8, Homo sapiens, UniProt Q7Z2W7)	ion current	inhibitor	patch clamp	12 nM
OC1(c2ccc(-c3ccnc4[nH]cc(F)c34)cc2)CCCNC1 (stereo not drawn)	LATS2	enzyme activity	inhibitor	radiometric	10 nM
COc1cc(/C=N/NC(=S)NN=Cc2scnc2C)ccc1Oc1ccnc2cc(Cl)ccc12	AKR1B1	enzyme activity	inhibitor	absorbance	17800 nM
Cc1cc(-c2ccnc3[nH]cc(F)c23)cc(F)c1[C@@]1(O)[C@H](C)CN(C(=O)CN)C[C@@H]1C	LATS2	target engagement in cells	–	BRET	5.1 nM
COc1cc(/C=N/NC(=S)NN=Cc2ccncc2)ccc1Oc1ccnc2cc(Cl)ccc12	AKR1B1	enzyme activity	inhibitor	absorbance	9920 nM
COc1c(Cl)cccc1Nc1c(-c2ccncc2OC[C@@H]2COCCO2)[nH]c2c1C(=O)NCC2	Tyrosine-protein kinase Lck, phosphorylated (LCK, Homo sapiens, UniProt P06239)	enzyme activity	inhibitor	TR-FRET	1130 nM
